In ChEMBL document CHEMBL2396573, “Synthesis and evaluation of 8-amino-[1,2,4]triazolo[4,3-a]pyridin-3(2H)-one derivatives as glycogen synthase kinase-3 (GSK-3) inhibitors” (Bioorg Med Chem Lett, 2013):

What was measured:
[1] = molecular target: MAP kinase-activated protein kinase 2 (Homo sapiens) (UniProt P49137); assay: Inhibition of human MAPKAP-K2 at 10 uM relative to control
[2] = Plasma concentration in ICR mouse at 30 mg/kg, iv measured at 0.25 hrs by LC/MS/MS analysis; type: ADME, organism-based; design: dose 30 mg/kg, route intravenous
Summary of the method: (§1)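 ICR mice, n = 3, given a single iv dose of 30 mg/kg. Plasma (ng/ml) and brain (ng/g) concentrations measured by LC/MS/MS at 0.25 and 0.75 h. Brain/plasma ratio taken from these paired values.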

[3] = molecular target: Glycogen synthase kinase-3 beta (Homo sapiens) (UniProt P49841); assay: Inhibition of human GSK3beta at 10 uM relative to control
[4] = molecular target: 5'-AMP-activated protein kinase catalytic subunit alpha-1 (Homo sapiens) (UniProt Q13131); assay: Inhibition of human AMPKalpha1 at 10 uM relative to control
[5] = molecular target: Casein kinase II (Homo sapiens) (UniProt P67870+P68400+P19784); assay: Inhibition of human CK2 at 10 uM relative to control; type: protein-complex assay
[6] = molecular target: Glycogen synthase kinase-3 alpha (Homo sapiens) (UniProt P49840); assay: Inhibition of human GSK3alpha at 10 uM relative to control
[7] = molecular target: MAP kinase-activated protein kinase 5 (Homo sapiens) (UniProt Q8IW41); assay: Inhibition of human PRAK at 10 uM relative to control
[8] = molecular target: Mitogen-activated protein kinase 12 (Homo sapiens) (UniProt P53778); assay: Inhibition of human SAPK3 at 10 uM relative to control
[9] = molecular target: Serine/threonine-protein kinase Chk1 (Homo sapiens) (UniProt O14757); assay: Inhibition of human CHK1 at 10 uM relative to control
[10] = Drug uptake in ICR mouse brain at 30 mg/kg, iv measured at 0.25 hrs by LC/MS/MS analysis; type: ADME, organism-based; design: dose 30 mg/kg, route intravenous; settings: read-out: Drug uptake; summary of the method: as §1
[11] = molecular target: Ribosomal protein S6 kinase beta-1 (Homo sapiens) (UniProt P23443); assay: Inhibition of human p70S6K at 10 uM relative to control
[12] = Ratio of drug level from brain to plasma in ICR mouse at 30 mg/kg, iv measured at 0.25 hrs; type: ADME, organism-based; design: dose 30 mg/kg, route intravenous; settings: read-out: BPR; summary of the method: as §1
[13] = molecular target: RAC-alpha serine/threonine-protein kinase (Homo sapiens) (UniProt P31749); assay: Inhibition of human PKBalpha at 10 uM relative to control
[14] = molecular target: CDK2/Cyclin A2 (Homo sapiens) (UniProt P24941+P20248); assay: Inhibition of human CDK2/cyclinA at 10 uM relative to control; type: protein-complex assay
[15] = Ratio of drug level from brain to plasma in ICR mouse at 30 mg/kg, iv measured at 0.75 hrs; type: ADME, organism-based; design: dose 30 mg/kg, route intravenous; settings: read-out: BPR; summary of the method: as §1
[16] = molecular target: Serine/threonine-protein kinase Sgk1 (Homo sapiens) (UniProt O00141); assay: Inhibition of human SGK at 10 uM relative to control
[17] = molecular target: Cyclin-dependent kinase 5/CDK5 activator 1 (Homo sapiens) (UniProt Q00535+Q15078); assay: Inhibition of human CDK5/p25 at 10 uM relative to control; type: protein-complex assay
[18] = Oral bioavailability in rat at 5 mg/kg by LC/MS/MS analysis; type: ADME, organism-based; settings: in vivo
Summary of the method: (§2)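 Rat PK, n = 3 animals; iv dose 3 mg/kg, oral dose 5 mg/kg. Plasma levels quantified by LC/MS/MS after dosing. Derived parameters: AUC0–inf, clearance, elimination half-life and oral bioavailability (F).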

[19] = Clearance in rat at 3 mg/kg, iv by LC/MS/MS analysis; type: ADME, organism-based; design: dose 3 mg/kg, route intravenous; settings: in vivo; summary of the method: as §2
[20] = Solubility of the compound in water; type: physicochemical
[21] = molecular target: Mitogen-activated protein kinase 1 (Homo sapiens) (UniProt P28482); assay: Inhibition of human MAPK1 at 10 uM relative to control
[22] = molecular target: Ribosomal protein S6 kinase alpha-5 (Homo sapiens) (UniProt O75582); assay: Inhibition of human MSK1 at 10 uM relative to control
[23] = molecular target: Rho-associated protein kinase 2 (Homo sapiens) (UniProt O75116); assay: Inhibition of human ROCK-2 at 10 uM relative to control
[24] = molecular target: Mitogen-activated protein kinase 8 (Homo sapiens) (UniProt P45983); assay: Inhibition of human JNK1alpha1 at 10 uM relative to control
[25] = molecular target: Ribosomal protein S6 kinase alpha-3 (Homo sapiens) (UniProt P51812); assay: Inhibition of human RSK2 at 10 uM relative to control
[26] = molecular target: Phosphorylase b kinase gamma catalytic chain, liver/testis isoform (Homo sapiens) (UniProt P15735); assay: Inhibition of human PhKgamma2 at 10 uM relative to control
[27] = molecular target: Tyrosine-protein kinase Lck (Homo sapiens) (UniProt P06239); assay: Inhibition of human LCK at 10 uM relative to control
[28] = molecular target: Mitogen-activated protein kinase 11 (Homo sapiens) (UniProt Q15759); assay: Inhibition of human SAPK2B at 10 uM relative to control
[29] = molecular target: Mitogen-activated protein kinase 13 (Homo sapiens) (UniProt O15264); assay: Inhibition of human SAPK4 at 10 uM relative to control
Homo sapiens = species: Homo sapiens; assay: Inhibition of human PKA at 10 uM relative to control
[30] = AUC (0 to infinity) in rat at 3 mg/kg, iv by LC/MS/MS analysis; type: ADME, organism-based; design: time infinity, dose 3 mg/kg, route intravenous; settings: plasma
Summary of the method: (§3)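 Rat pharmacokinetics with n = 3 per group. Compound given iv at 3 mg/kg or po at 5 mg/kg. Concentrations were measured by LC/MS/MS after administration. AUC0–inf is the area under the concentration–time curve. Clearance, elimination half-life and bioavailability were derived in the same study.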

[31] = molecular target: 3-phosphoinositide-dependent protein kinase 1 (Homo sapiens) (UniProt O15530); assay: Inhibition of human PDK1 at 10 uM relative to control
[32] = Elimination half life in rat at 5 mg/kg, po by LC/MS/MS analysis; type: ADME, organism-based; design: dose 5 mg/kg, route oral; settings: in vivo, read-out: beta t1/2 (converted); summary of the method: as §2
[33] = molecular target: Dual specificity mitogen-activated protein kinase kinase 1 (Homo sapiens) (UniProt Q02750); assay: Inhibition of human MEK1 at 10 uM relative to control
[34] = molecular target: Glycogen synthase kinase-3 (Homo sapiens, UniProt P49840+P49841); assay: Inhibition of recombinant human GSK3 using YRRAAVPPSPSLSRHSSPHQ(pS)EDEEE as substrate preincubated for 10 mins followed by [33P-gamma]-ATP addition measured after 30 mins by liquid scintillation counting analysis; type: protein assay
Summary of the method: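 Reaction started with 1 µM ATP […] 33P-γ-ATP, run 30 min at 30 °C, and stopped with 3% phosphoric acid. Product captured on P81 paper and read by scintillation counting. IC50 is the mean of triplicates.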

[35] = Elimination half life in rat at 3 mg/kg, iv by LC/MS/MS analysis; type: ADME, organism-based; design: dose 3 mg/kg, route intravenous; settings: in vivo, read-out: beta t1/2 (converted); summary of the method: as §2
[36] = Inhibition of GSK3 in rat […] cells assessed as reduction in glucose production after overnight incubation by fluorescence assay; type: cell-based
Summary of the method: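 Rat hepatoma H4IIE cells grown in DMEM + 10% FBS, 2 mM L-glutamine and penicillin–streptomycin at 37 °C, 5% CO2, and passaged at 75% confluence. Plated at 100,000 cells/well, attached ~3 h, then PBS-washed and held overnight in glucose- and serum-free DMEM with 20 mM lactate and 2 mM pyruvate. Compounds, diluted in this medium, added overnight. Glucose in medium read with Amplex Red/glucose oxidase (30 min, dark; ex 560/em 615 nm); mean of triplicates.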

[37] = molecular target: Mitogen-activated protein kinase 14 (Homo sapiens) (UniProt Q16539); assay: Inhibition of human SAPK2A at 10 uM relative to control
[38] = molecular target: Protein kinase C alpha type (Homo sapiens) (UniProt P17252); assay: Inhibition of human PKCalpha at 10 uM relative to control
[39] = AUC (0 to infinity) in rat at 5 mg/kg, po by LC/MS/MS analysis; type: ADME, organism-based; design: time infinity, dose 5 mg/kg, route oral; settings: plasma; summary of the method: as §3
[40] = Plasma concentration in ICR mouse at 30 mg/kg, iv measured at 0.75 hrs by LC/MS/MS analysis; type: ADME, organism-based; design: dose 30 mg/kg, route intravenous; summary of the method: as §1
[41] = Drug uptake in ICR mouse brain at 30 mg/kg, iv measured at 0.75 hrs by LC/MS/MS analysis; type: ADME, organism-based; design: dose 30 mg/kg, route intravenous; settings: read-out: Drug uptake; summary of the method: as §1

Chain of MAP kinase-activated protein kinase 2 (Homo sapiens) (P49137 whole entry, looked up): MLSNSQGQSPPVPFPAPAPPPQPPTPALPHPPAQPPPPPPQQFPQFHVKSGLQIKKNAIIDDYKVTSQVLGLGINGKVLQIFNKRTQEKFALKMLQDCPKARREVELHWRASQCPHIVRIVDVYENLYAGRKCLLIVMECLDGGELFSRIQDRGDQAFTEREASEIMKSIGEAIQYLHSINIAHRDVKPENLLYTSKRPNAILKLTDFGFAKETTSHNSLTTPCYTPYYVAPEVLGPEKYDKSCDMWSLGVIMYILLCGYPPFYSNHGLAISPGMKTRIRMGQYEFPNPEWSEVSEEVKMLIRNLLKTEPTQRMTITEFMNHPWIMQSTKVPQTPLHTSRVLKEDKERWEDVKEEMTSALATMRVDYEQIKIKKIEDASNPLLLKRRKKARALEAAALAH
Chain of Dual specificity mitogen-activated protein kinase kinase 1 (Homo sapiens) (Q02750 whole entry): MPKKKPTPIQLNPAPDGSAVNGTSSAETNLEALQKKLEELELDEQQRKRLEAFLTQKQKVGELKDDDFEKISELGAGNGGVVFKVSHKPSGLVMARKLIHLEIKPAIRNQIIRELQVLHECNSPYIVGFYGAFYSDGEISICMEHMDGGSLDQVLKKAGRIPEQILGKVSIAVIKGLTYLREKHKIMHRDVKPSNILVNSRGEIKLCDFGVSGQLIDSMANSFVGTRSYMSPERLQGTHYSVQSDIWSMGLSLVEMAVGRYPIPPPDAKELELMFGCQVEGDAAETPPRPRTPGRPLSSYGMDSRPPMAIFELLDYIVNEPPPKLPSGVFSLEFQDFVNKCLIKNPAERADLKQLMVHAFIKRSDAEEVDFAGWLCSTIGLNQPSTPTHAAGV
Chain of Mitogen-activated protein kinase 12 (Homo sapiens) (P53778 whole entry): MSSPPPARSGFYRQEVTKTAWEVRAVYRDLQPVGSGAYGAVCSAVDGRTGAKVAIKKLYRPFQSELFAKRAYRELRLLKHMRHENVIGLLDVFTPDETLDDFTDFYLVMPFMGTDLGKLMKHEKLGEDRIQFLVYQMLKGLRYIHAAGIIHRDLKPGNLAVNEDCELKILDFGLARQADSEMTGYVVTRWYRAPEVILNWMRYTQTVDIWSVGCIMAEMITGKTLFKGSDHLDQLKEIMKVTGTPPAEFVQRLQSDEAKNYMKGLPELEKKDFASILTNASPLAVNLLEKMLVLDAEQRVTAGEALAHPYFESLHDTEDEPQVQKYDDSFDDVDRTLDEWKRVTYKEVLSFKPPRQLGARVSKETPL
Chain of Glycogen synthase kinase-3 alpha (Homo sapiens) (P49840 2-483 limits assumed): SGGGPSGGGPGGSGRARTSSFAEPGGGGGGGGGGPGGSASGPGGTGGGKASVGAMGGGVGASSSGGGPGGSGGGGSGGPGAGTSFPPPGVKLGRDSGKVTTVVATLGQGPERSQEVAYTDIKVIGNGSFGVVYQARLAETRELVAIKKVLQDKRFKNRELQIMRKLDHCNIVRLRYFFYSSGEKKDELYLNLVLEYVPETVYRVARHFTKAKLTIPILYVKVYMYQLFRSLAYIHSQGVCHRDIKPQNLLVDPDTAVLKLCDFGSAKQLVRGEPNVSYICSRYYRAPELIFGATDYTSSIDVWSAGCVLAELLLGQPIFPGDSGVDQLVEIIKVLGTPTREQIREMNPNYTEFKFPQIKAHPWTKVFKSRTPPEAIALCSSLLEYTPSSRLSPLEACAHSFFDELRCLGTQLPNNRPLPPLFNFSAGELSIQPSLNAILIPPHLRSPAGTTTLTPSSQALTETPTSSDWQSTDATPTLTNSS
Chain of Ribosomal protein S6 kinase alpha-5 (Homo sapiens) (O75582 whole entry, looked up): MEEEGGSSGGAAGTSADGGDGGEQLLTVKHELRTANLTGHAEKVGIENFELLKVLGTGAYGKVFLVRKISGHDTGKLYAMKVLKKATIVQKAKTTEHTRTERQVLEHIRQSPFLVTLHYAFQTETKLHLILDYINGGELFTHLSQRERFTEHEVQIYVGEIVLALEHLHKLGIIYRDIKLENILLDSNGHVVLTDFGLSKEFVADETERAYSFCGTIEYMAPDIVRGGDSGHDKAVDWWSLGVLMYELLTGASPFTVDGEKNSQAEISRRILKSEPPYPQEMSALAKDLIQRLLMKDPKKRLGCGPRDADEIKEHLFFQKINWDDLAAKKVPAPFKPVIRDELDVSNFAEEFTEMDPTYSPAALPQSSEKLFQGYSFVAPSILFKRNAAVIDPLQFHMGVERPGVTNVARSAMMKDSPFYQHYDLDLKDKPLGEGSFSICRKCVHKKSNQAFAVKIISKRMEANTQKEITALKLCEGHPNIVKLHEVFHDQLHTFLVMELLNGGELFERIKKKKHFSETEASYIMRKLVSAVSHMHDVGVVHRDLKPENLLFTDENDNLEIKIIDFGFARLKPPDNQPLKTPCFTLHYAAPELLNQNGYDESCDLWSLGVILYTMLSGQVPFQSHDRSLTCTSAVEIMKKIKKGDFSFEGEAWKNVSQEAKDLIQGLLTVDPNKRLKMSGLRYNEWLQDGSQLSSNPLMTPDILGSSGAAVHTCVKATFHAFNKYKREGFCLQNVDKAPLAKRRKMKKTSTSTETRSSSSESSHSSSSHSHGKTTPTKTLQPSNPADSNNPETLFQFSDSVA
Chain of Phosphorylase b kinase gamma catalytic chain, liver/testis isoform (Homo sapiens) (P15735 whole entry, canonical isoform): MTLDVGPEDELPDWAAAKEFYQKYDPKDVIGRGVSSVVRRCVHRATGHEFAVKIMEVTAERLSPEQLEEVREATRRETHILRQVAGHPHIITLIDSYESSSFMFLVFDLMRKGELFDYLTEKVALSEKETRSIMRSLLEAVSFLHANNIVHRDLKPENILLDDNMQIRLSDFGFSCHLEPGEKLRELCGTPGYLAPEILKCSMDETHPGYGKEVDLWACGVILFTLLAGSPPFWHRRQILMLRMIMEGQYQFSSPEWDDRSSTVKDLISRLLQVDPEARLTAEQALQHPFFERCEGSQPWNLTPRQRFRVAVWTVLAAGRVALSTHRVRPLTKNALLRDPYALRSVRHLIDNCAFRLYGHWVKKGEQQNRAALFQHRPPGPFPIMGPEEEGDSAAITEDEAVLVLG
Chain of Ribosomal protein S6 kinase alpha-3 (Homo sapiens) (P51812 whole entry, canonical isoform): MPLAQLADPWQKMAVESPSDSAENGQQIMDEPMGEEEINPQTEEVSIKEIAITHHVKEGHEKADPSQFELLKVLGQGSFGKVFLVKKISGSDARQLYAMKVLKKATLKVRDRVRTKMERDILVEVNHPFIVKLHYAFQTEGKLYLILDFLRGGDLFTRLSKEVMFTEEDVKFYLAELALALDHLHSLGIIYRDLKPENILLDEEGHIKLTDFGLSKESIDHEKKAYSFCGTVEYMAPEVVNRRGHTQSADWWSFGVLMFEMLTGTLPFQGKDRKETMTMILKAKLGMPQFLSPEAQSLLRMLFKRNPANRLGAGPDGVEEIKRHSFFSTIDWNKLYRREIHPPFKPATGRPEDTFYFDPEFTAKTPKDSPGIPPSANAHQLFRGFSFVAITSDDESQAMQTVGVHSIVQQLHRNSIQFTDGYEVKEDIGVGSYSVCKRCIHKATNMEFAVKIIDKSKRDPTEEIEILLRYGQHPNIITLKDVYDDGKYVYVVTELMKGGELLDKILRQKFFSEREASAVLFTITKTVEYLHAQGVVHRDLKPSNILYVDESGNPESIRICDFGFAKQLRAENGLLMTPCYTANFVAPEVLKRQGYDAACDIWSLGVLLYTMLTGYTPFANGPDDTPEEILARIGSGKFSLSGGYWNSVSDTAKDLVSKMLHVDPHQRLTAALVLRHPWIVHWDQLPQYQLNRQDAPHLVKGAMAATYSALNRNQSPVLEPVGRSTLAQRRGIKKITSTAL
Chain of Glycogen synthase kinase-3 beta (Homo sapiens) (P49841 whole entry, looked up): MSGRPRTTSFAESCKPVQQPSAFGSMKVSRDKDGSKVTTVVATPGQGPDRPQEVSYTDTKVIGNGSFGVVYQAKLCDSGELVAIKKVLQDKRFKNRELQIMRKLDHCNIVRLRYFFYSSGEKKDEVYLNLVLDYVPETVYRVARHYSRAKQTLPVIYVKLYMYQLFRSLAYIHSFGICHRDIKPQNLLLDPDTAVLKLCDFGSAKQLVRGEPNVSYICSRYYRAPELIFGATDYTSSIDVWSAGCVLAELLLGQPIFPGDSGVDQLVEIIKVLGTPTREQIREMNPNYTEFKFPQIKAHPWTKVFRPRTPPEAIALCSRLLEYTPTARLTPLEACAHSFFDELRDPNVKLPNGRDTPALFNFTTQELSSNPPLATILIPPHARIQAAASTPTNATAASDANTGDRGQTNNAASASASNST

Cl.O=c1[nH]nc2c(NCCCc3ccncc3)cc(Cl)cn12
inhibition [1]: 19% | concentration at 0.25 h [2]: 634 ng/mL | inhibition [3]: 90% | inhibition [4]: -1% | inhibition [5]: 5% | inhibition [6]: 99% | inhibition [7]: 14% | inhibition [8]: 5% | inhibition [9]: 21% | concentration at 0.25 h [10]: 214 ng/g | inhibition [11]: 14% | Kp at 0.25 h [12]: 0.34 | inhibition [13]: 12% | inhibition [14]: 54% | Kp at 0.75 h [15]: 0.1 | inhibition [16]: 22% | inhibition [17]: 53% | bioavailability [18]: 83% | clearance [19]: 20 mL/min/kg | solubility [20]: > 10000 µg/mL | inhibition [21]: 15% | inhibition [22]: 9% | inhibition [23]: 27% | inhibition [24]: 9% | inhibition [25]: 34% | inhibition [26]: 25% | inhibition [27]: 19% | inhibition [28]: 1% | inhibition [29]: 2% | inhibition (Homo sapiens): 0% | AUC(0-inf) [30]: 2490 ng·h/mL | inhibition [31]: 10% | half-life [32]: 72 min | inhibition [33]: 9% | IC50 [34]: 111 nM | half-life [35]: 24 min | EC50 [36]: 1780 nM | inhibition [37]: -1% | inhibition [38]: 18% | AUC(0-inf) [39]: 3460 ng·h/mL | concentration at 0.75 h [40]: 1050 ng/mL | concentration at 0.75 h [41]: 107 ng/g

COc1ccc(OCCn2nc3c(N)cccn3c2=O)cc1
IC50 [34]: > 50000 nM

COc1ccc(OCCNc2cc(C)cn3c(=O)[nH]nc23)cc1
IC50 [34]: 7010 nM

Cc1cc(NCCCc2ccccn2)c2n[nH]c(=O)n2c1.Cl
IC50 [34]: 1200 nM | EC50 [36]: 21100 nM

COc1cc(CCCNc2cc(C)cn3c(=O)[nH]nc23)ccn1.Cl
IC50 [34]: 641 nM | EC50 [36]: 9110 nM

COc1ccc(CCC(=O)Nc2cccn3c(=O)[nH]nc23)cc1
IC50 [34]: > 50000 nM

Cc1ccc(CCCNc2cc(Cl)cn3c(=O)[nH]nc23)cn1.Cl
IC50 [34]: 342 nM | EC50 [36]: 2740 nM

Cc1cc(NCCCn2ccnc2)c2n[nH]c(=O)n2c1.Cl
IC50 [34]: 1360 nM | EC50 [36]: 13300 nM

Cl.O=c1[nH]nc2c(NCCCc3cccc(OCCN4CCOCC4)c3)cc(Cl)cn12
IC50 [34]: 247 nM | EC50 [36]: 3840 nM

Cc1cc(NCCCc2cccnc2)c2n[nH]c(=O)n2c1.Cl
IC50 [34]: 354 nM | EC50 [36]: 5440 nM

Cl.O=c1[nH]nc2c(NCCCc3cccnc3)cc(Cl)cn12
IC50 [34]: 520 nM | EC50 [36]: 1680 nM

Cc1cc(N(C)CCCc2ccccn2)c2n[nH]c(=O)n2c1.Cl
IC50 [34]: 50000 nM

Cc1cc(NCCCc2ccncc2)c2n[nH]c(=O)n2c1.Cl
IC50 [34]: 607 nM | EC50 [36]: 6230 nM

Nc1cccn2c(=O)[nH]nc12
IC50 [34]: > 50000 nM

Cc1cc(CCCNc2cc(Cl)cn3c(=O)[nH]nc23)ccn1.Cl
IC50 [34]: 818 nM | EC50 [36]: 7030 nM

Cl.Nc1cc(CCCNc2cc(Cl)cn3c(=O)[nH]nc23)ccn1
IC50 [34]: 249 nM | EC50 [36]: 2360 nM

Cc1cc(NCCCc2ccnc(Cl)c2)c2n[nH]c(=O)n2c1.Cl
IC50 [34]: 774 nM | EC50 [36]: 12100 nM

Cc1cc(NCCCc2ccc(N)cc2)c2n[nH]c(=O)n2c1.Cl
IC50 [34]: 1010 nM | EC50 [36]: 18400 nM

Cl.O=c1[nH]nc2c(NCCCc3ccnc(Cl)c3)cc(Cl)cn12
IC50 [34]: 199 nM | EC50 [36]: 2630 nM

Cc1cc(NCCCc2ccc(C)nc2)c2n[nH]c(=O)n2c1.Cl
IC50 [34]: 309 nM | EC50 [36]: 1250 nM

COc1ccc(OCCNc2cccn3c(=O)[nH]nc23)cc1
IC50 [34]: 13000 nM

Cc1cc(NCCCN2CCNCC2)c2n[nH]c(=O)n2c1.Cl
IC50 [34]: > 50000 nM

COc1cccc(CCCNc2cc(Cl)cn3c(=O)[nH]nc23)c1
IC50 [34]: 190 nM | EC50 [36]: 2710 nM
